Series [1] relates to L1210. Briefly: Cytotoxicity against mouse L1210 cells. The series is classed as functional, cell-based. In outline:
(§1)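 Proliferation of suspension tumour cells (murine L1210 and FM3A, human Molt4/C8 and CEM) was measured. IC50 is the compound concentration that inhibits cell proliferation by 50%.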

The nature of series [2]: Cytotoxicity against MDCK cells assessed as reduction of cell viability by MTS dye staining. The series is classed as cell-based, Canis lupus familiaris. As to conditions: dog. The method, boiled down:
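MDCK cell viability read by colorimetric formazan-based MTS dye staining. CC50 is the compound concentration that reduces cell viability by 50%.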

Series [3] can be described thus: Cytotoxicity against human HEL cells assessed as induction of microscopically visible alteration in cell morphology. The series is classed as cell-based. As to conditions: read-out: MIC. In outline:
(§2)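 HEL, Vero and HeLa cell cultures were examined under the microscope for changes in cell morphology. MIC is the compound concentration that causes a microscopically visible alteration of cell morphology.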

Series [4] is described as follows: Cytotoxicity against african green monkey Vero cells assessed as induction of microscopically visible alteration in cell morphology. Format: cell-based. The note with it: chlorocebus sabaeus, read-out: MIC. In outline:
as §2

Another series concerns FM3A. The series is described as follows: Cytotoxicity against mouse FM3A cells. The series is classed as functional, cell-based. In outline:
as §1

Another series relates to HeLa. The series is described as follows: Cytotoxicity against human HeLa cells assessed as induction of microscopically visible alteration in cell morphology. The series is classed as functional. The note with it: read-out: MIC. In outline:
as §2

The nature of series [5]: Cytotoxicity against human Molt4/C8 cells. As to conditions: MOLT-4. Format: functional, cell-based. The method, boiled down: as §1
For series [6], the system named is CCRF-CEM. Briefly: Cytotoxicity against human CEM cells. The series is classed as functional, cell-based. The method, boiled down:
as §1

In series [7] the test system is CCRF-CEM. Briefly: Cytotoxicity against human CEM cells assessed as inhibition of [3H]Leu incorporation into macromolecules. Format: functional. In outline: (§3)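 L1210 and CEM cells were given radiolabelled [3H]dThd (DNA), [3H]Urd (RNA) or [3H]Leu (protein). Label incorporated into methanol-insoluble material was measured. IC50 is the concentration that inhibits precursor incorporation by 50%.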

Series [8] deals with L1210. Briefly: Cytotoxicity against mouse L1210 cells assessed as inhibition of [3H]Urd incorporation into macromolecules. The series is classed as functional. The method, boiled down:
as §3

Series [9] has as its system L1210. Briefly: Cytotoxicity against mouse L1210 cells assessed as inhibition of [3H]dThd incorporation into macromolecules. Format: functional. In outline:
as §3

Series [10] deals with CCRF-CEM. Briefly: Cytotoxicity against human CEM cells assessed as inhibition of [3H]dThd incorporation into macromolecules. Format: functional. The method, boiled down:
as §3

The test system of series [11] is L1210. Briefly: Cytotoxicity against mouse L1210 cells assessed as inhibition of [3H]Leu incorporation into macromolecules. Format: functional. The method, boiled down: as §3
In series [12] the test system is CCRF-CEM. Briefly: Cytotoxicity against human CEM cells assessed as inhibition of [3H]Urd incorporation into macromolecules. Format: functional. In outline: as §3

The values that follow come from ChEMBL document CHEMBL1153787, “Unsaturated dideoxy fluoro-ketopyranosyl nucleosides as new cytostatic agents: a convenient synthesis of 2,6-dideoxy-3-fluoro-4-keto-beta-D-glucopyranosyl analogues of uracil, 5-fluorouracil, thymine, N4-benzoyl cytosine and N6-benzoyl adenine” (Eur J Med Chem, 2009).

As to `C[C@H]1O[C@@H](n2cc(F)c(=O)[nH]c2=O)C=C(F)C1=O`, the IC50 with L1210 [1] is 0.82 µM; with FM3A, 0.49 µM; in [5] it was 3.3 µM; in the series with CCRF-CEM [6], 3.7 µM. In addition, the CC50 in series [2] was determined as 0.6 µM. For the same molecule, the MCC in [3] and in [4] was 20 µM each time. For the same molecule, in the series on HeLa, the minimum cytotoxic concentration (MCC) came to 20 µM.
`Cc1cn([C@H]2C=C(F)C(=O)[C@@H](C)O2)c(=O)[nH]c1=O`: the IC50 in the series with L1210 [1] is 2.8 µM; in the series on FM3A, 10 µM; in series [5], 2.5 µM; with CCRF-CEM [6] it was 2.6 µM. The half-maximal cytotoxic concentration (CC50) in series [2] was 0.7 µM. Also, the MCC in series [3] and in series [4] was 20 µM in each case. Further, the minimum cytotoxic concentration (MCC) in the series with HeLa stood at 20 µM.
Turning to `C[C@H]1O[C@@H](n2ccc(=O)[nH]c2=O)C=C(F)C1=O`, the IC50 in the series on L1210 [1] came out at 2.9 µM; in the series on FM3A, 16 µM; in series [5], 2.5 µM; in the series on CCRF-CEM [6], 2.2 µM. Further, the CC50 in [2] came out at 0.6 µM. Besides, the MCC in series [3] and in [4] was 20 µM in each case. Moreover, the minimum cytotoxic concentration (MCC) with HeLa was determined as 20 µM.
`C[C@H]1O[C@@H](n2cnc3c(NC(=O)c4ccccc4)ncnc32)C=C(F)C1=O`: the IC50 is 2.4 µM with L1210 [1], 6 µM in the series with FM3A, 5 µM in series [5] and 4.3 µM in the series on CCRF-CEM [6]. In addition, in series [2], the CC50 was 12 µM. The MCC in [3] and in series [4] was 20 µM each time. Also, the minimum cytotoxic concentration (MCC) with HeLa turned out to be 20 µM.
As for `C[C@H]1O[C@@H](n2ccc(NC(=O)c3ccccc3)nc2=O)C=C(F)C1=O`, the IC50 in the series on L1210 [1] was determined as 1.4 µM; in the series on CCRF-CEM [7] it was 7.9 µM; with FM3A it was 11.9 µM; in the series with L1210 [8], 10 µM; with L1210 [9] it was 12 µM; in [5], 1.6 µM. Moreover, the IC50 was determined as 1.7 µM with CCRF-CEM [6], 11 µM in the series with CCRF-CEM [10], 12 µM in the series on L1210 [11] and 12 µM with CCRF-CEM [12]. Also, the CC50 in series [2] turned out to be 8.2 µM. For the same molecule, the MCC in series [3] and in series [4] was 20 µM in each case. Besides, the minimum cytotoxic concentration (MCC) in the series with HeLa was 20 µM.

What is called IC50 is the concentration needed to halve the response being measured. For orientation: CC50 means the concentration giving 50% cytotoxicity.
